Source: ChEMBL document CHEMBL1955766, “Structure guided development of novel thymidine mimetics targeting Pseudomonas aeruginosa thymidylate kinase: from hit to lead generation” (J Med Chem, 2012)

What was measured:
Pseudomonas aeruginosa [1] = assay: Antibacterial activity against Pseudomonas aeruginosa PAO1; assay type: functional
Pseudomonas aeruginosa [2] = assay: Antibacterial activity against […], MexXY, MeyZ efflux pump- knock out Pseudomonas aeruginosa PAO280; assay type: functional
[3] = Inhibition of Pseudomonas aeruginosa thymidylate kinase expressed in Escherichia coli BL21 (DE3) cells assessed as phosphorylation of dTMP to dTDP after 20 mins by spectrophotometric analysis
In short: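 PaTMK from pET15b in E. coli BL21 DE3, purified by HisTrap and Superdex 200, used at 40 nM. dTDP formation was coupled via PK/LDH/NDP kinase to NADH oxidation (A340) over 20 min at 25 °C.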

Thymidylate kinase = target: T1, Thymidylate kinase (Homo sapiens, UniProt P23919); assay: Inhibition of human thymidylate kinase using dTMP as substrate after 30 mins by fluorescence analysis
T1 sequence (P23919 whole entry): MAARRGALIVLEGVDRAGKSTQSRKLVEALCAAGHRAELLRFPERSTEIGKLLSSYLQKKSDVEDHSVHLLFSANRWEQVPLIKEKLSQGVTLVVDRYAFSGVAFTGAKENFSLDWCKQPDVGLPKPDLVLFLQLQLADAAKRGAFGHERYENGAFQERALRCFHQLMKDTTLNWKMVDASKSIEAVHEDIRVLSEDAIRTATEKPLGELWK

[4] = target: T2, Thymidylate kinase (Homo sapiens) (UniProt P23919); assay: Inhibition of human thymidylate kinase using dTMP as substrate at 200 uM after 30 mins by fluorescence analysis
T2 sequence (whole entry): T1 sequence (P23919 whole entry)
In short: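 Inhibitor range 0.39–200 μM. Reaction runs 2 min at room temperature, then ADP-detection reagents for 30 min. Read-out is fluorescence at ex 485/em 535 nm. Percent inhibition is corrected using no-enzyme and 5 μM ADP interference controls.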

BL21-DE3 = assay: Ratio of dFTM IC50 to compound IC50 for Pseudomonas aeruginosa thymidylate kinase expressed in Escherichia coli BL21 (DE3) cells assessed as phosphorylation of TMP to dTDP after 20 mins by spectrophotometric analysis
In short: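 His-tagged P. aeruginosa TMK expressed in E. coli BL21(DE3) and purified (Ni affinity, gel filtration). TMK diluted in buffer; 40 nM enzyme. Coupled PK/LDH/NDP kinase read-out: 2 mM ATP, 54 μM TMP, 2 mM PEP, 0.22 mM NADH, 40 mM HEPES pH 8.0, 80 mM KCl, 1.6 mM MgCl2. A340 decrease followed 20 min at 25 °C. Twenty 1.67-fold dilutions from 200 or 100 μM final. Initial rates relative to EDTA and enzyme-alone controls. IC50 ratio versus reference inhibitor.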

[5] = Selectivity ratio of IC50 for human thymidylate kinase to IC50 for Pseudomonas aeruginosa thymidylate kinase
In short: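 Compound tested at 0.39–200 μM. Reaction 2 min at room temperature, then ADP detection reagents 30 min. Fluorescence read at ex 485/em 535 nm, corrected using 5 μM ADP interference controls and no-enzyme controls. Result is the ratio against the PaTMK coupled-assay IC50.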

Row | SMILES | MIC (Pseudomonas aeruginosa [1]) [µg/mL] | MIC (Pseudomonas aeruginosa [2]) [µg/mL] | IC50 [3] [nM] | IC50 (Thymidylate kinase) [nM] | inhibition [4] [%] | Ratio IC50 (BL21-DE3) | Ratio IC50 [5]
1 | Cn1c(=O)[nH]c2ncc(-c3cccc(C(=O)NCCCc4ccc(C(=O)O)cc4)c3)cc21 | > 256 | > 256 | 2700 | – | – | – | –
2 | Cn1c(=O)[nH]c2ncc(-c3cccc(C(=O)NCCS(=O)(=O)O)c3)cc21 | > 256 | > 256 | 1300 | – | – | – | –
3 | Cn1c(=O)[nH]c2ncc(-c3cccc(C(=O)NCC(N)=O)c3)cc21 | > 256 | > 256 | 880 | – | – | – | –
4 | Cn1c(=O)[nH]c2ncc(-c3cccc(C(=O)NCc4ccccc4)c3)cc21 | > 256 | > 256 | 1000 | – | – | – | –
5 | CC(=O)c1cccc(-c2cnc3[nH]c(=O)n(C)c3c2)c1 | > 256 | > 256 | 13000 | – | – | – | –
6 | Cl.Cn1c(=O)[nH]c2ncc(-c3cccc(C(=O)NCCCc4ccc(CN)cc4)c3)cc21 | > 256 | > 256 | 3200 | – | – | – | –
7 | Cn1c(=O)[nH]c2ncc(-c3cncnc3)cc21 | > 256 | > 256 | > 200000 | – | – | – | –
8 | Cn1c(=O)[nH]c2ncc(-c3ccncc3)cc21 | > 256 | > 256 | 152000 | – | – | – | –
9 | Cn1c(=O)[nH]c2ncc(-c3cccc(C(=O)NCCc4ccccc4)c3)cc21 | > 256 | > 256 | 2900 | – | – | – | –
10 | Cn1c(=O)[nH]c2ncc(-c3cccc(C(N)=O)c3)cc21 | > 256 | > 256 | – | > 200000 | 12 | 60 | –
11 | Cn1c(=O)[nH]c2ncc(-c3ccc(C(N)=O)cc3)cc21 | > 256 | > 256 | > 200000 | – | – | – | –
12 | CC(NC(=O)c1cccc(-c2cnc3[nH]c(=O)n(C)c3c2)c1)C(=O)O (centres undefined) | > 256 | > 256 | 5000 | – | – | – | –
13 | Cn1c(=O)[nH]c2ncc(-c3cccc(C(=O)NCCCc4ccc(F)cc4)c3)cc21 | > 256 | > 256 | 120 | 123000 | 58 | – | > 1000
14 | Cn1c(=O)[nH]c2ncc(-c3cccc(C(=O)NCCCc4ccccc4)c3)cc21 | > 256 | > 256 | 120 | > 200000 | 43 | – | > 1000
15 | Cn1c(=O)[nH]c2ncc(-c3cccc(C(=O)NCCCc4c[nH]c5ccccc45)c3)cc21 | > 256 | > 256 | 200 | – | – | – | –
16 | Cl.Cn1c(=O)[nH]c2ncc(-c3ccc(CN)cc3)cc21 | > 256 | > 256 | 4900 | – | – | – | –
17 | COC(=O)c1ccccc1CCCNC(=O)c1cccc(-c2cnc3[nH]c(=O)n(C)c3c2)c1 | > 256 | > 256 | 370 | – | – | – | –
18 | Cn1c(=O)[nH]c2ncc(-c3cccc(S(N)(=O)=O)c3)cc21 | > 256 | > 256 | > 200000 | – | – | – | –
19 | Cn1c(=O)[nH]c2ncc(-c3cccc(C(=O)NCC(Cc4ccccc4)C(=O)O)c3)cc21 (racemic) | > 256 | > 256 | 250 | – | – | – | –
20 | Cl.Cn1c(=O)[nH]c2ncc(-c3cccc(C(=O)NCCN)c3)cc21 | > 256 | > 256 | 3200 | – | – | – | –
21 | Cn1c(=O)[nH]c2ncc(-c3cccc(C(=O)NCCc4nc5ccccc5[nH]4)c3)cc21 | > 256 | > 256 | 3000 | – | – | – | –
22 | CC(=O)Nc1cccc(-c2cnc3[nH]c(=O)n(C)c3c2)c1 | > 256 | > 256 | 3400 | – | – | – | –
23 | Cn1c(=O)[nH]c2ncc(-c3cccc(C(=O)NC(CCc4ccccc4)C(=O)O)c3)cc21 (racemic) | > 256 | > 256 | 12000 | – | – | – | –
24 | Cl.Cn1c(=O)[nH]c2ncc(-c3cccc(C(=O)NCCCc4cccc(CN)c4)c3)cc21 | > 256 | > 256 | 2200 | – | – | – | –
25 | Cn1c(=O)[nH]c2ncc(-c3cccc(C(=O)NCCCc4cccnc4)c3)cc21 | > 256 | > 256 | 510 | – | – | – | –
26 | CN(C)C(=O)c1cccc(-c2cnc3[nH]c(=O)n(C)c3c2)c1 | > 256 | > 256 | 104000 | – | – | – | –

Row | SMILES | MIC (Pseudomonas aeruginosa [1]) [µg/mL] | MIC (Pseudomonas aeruginosa [2]) [µg/mL] | IC50 [3] [nM] | IC50 (Thymidylate kinase) [nM] | inhibition [4] [%] | Ratio IC50 (BL21-DE3) | Ratio IC50 [5]
27 | Cn1c(=O)[nH]c2ncc(-c3cccc(C(=O)NCCCc4cccc(C(=O)O)c4)c3)cc21 | > 256 | > 256 | 2400 | – | – | – | –
28 | Cn1c(=O)[nH]c2ncc(-c3cccc(C(=O)NCCCc4ccccc4C(=O)O)c3)cc21 | > 256 | > 256 | 2000 | – | – | – | –
29 | Cn1c(=O)[nH]c2ncc(-c3cccc(C(=O)NCCC(=O)O)c3)cc21 | > 256 | > 256 | 2600 | – | – | – | –
30 | Cn1c(=O)[nH]c2ncc(-c3cccc(C(=O)NCCc4ccncc4)c3)cc21 | > 256 | > 256 | 2000 | – | – | – | –
31 | Cn1c(=O)[nH]c2ncc(-c3cccc(C(=O)NCCCC4CCCC4)c3)cc21 | > 256 | > 256 | 810 | – | – | – | –
32 | Cn1c(=O)[nH]c2ncc(-c3cccc(C(=O)NCCO)c3)cc21 | > 256 | > 256 | 2600 | – | – | – | –
33 | Cn1c(=O)[nH]c2ncc(-c3cccc(O)c3)cc21 | > 256 | > 256 | 11000 | – | – | – | –
34 | Cc1cn([C@H]2C[C@H](O)[C@@H](CF)O2)c(=O)[nH]c1=O | > 256 | > 256 | – | – | – | – | –
35 | Cl.Cn1c(=O)[nH]c2ncc(-c3cccc(CN)c3)cc21 | > 256 | > 256 | > 200000 | – | – | – | –
36 | Cn1c(=O)[nH]c2ncc(-c3cccc(C#N)c3)cc21 | > 256 | > 256 | > 200000 | – | – | – | –
37 | CNC(=O)c1cccc(-c2cnc3[nH]c(=O)n(C)c3c2)c1 | > 256 | > 256 | 2200 | – | – | – | –
38 | Cn1c(=O)[nH]c2ncc(-c3ccccc3)cc21 | > 256 | > 256 | – | > 200000 | 17 | – | –
39 | Cn1c(=O)[nH]c2ncc(-c3cccc(F)c3)cc21 | > 256 | > 256 | > 200000 | – | – | – | –
40 | Cn1c(=O)[nH]c2ncc(-c3cccc(C(=O)NCC(=O)O)c3)cc21 | > 256 | > 256 | 880 | – | – | – | –
41 | Cn1c(=O)[nH]c2ncc(-c3cccnc3)cc21 | > 256 | > 256 | 66000 | – | – | – | –
42 | Cn1c(=O)[nH]c2ncc(-c3cccc(CO)c3)cc21 | > 256 | > 256 | 37000 | – | – | – | –
43 | Cn1c(=O)[nH]c2ncc(-c3cccc(C(=O)NCCCc4c[nH]cn4)c3)cc21 | > 256 | > 256 | 990 | – | – | – | –
44 | Cn1c(=O)[nH]c2ncc(-c3cccc(C(=O)NCc4nc5ccccc5[nH]4)c3)cc21 | > 256 | > 256 | 68000 | – | – | – | –
45 | Cn1c(=O)[nH]c2ncc(-c3ccc(O)cc3)cc21 | > 256 | > 256 | 21000 | – | – | – | –
46 | Cn1c(=O)[nH]c2ncc(-c3cccc(C(=O)NCCCN4CCOCC4)c3)cc21 | > 256 | > 256 | 5800 | – | – | – | –
47 | Cn1c(=O)[nH]c2ncc(-c3cccc(C(=O)NCc4ccccn4)c3)cc21 | > 256 | > 256 | 6200 | – | – | – | –
48 | Cn1c(=O)[nH]c2ncc(-c3cccc(C(=O)NCCCc4ccc(C(F)(F)F)cc4)c3)cc21 | > 256 | > 256 | 160 | 124000 | 55 | – | > 1000
49 | Cn1c(=O)[nH]c2ncc(-c3cccc(C(=O)NCCc4c[nH]cn4)c3)cc21 | > 256 | > 256 | 2300 | – | – | – | –
50 | Cn1c(=O)[nH]c2ncc(-c3cccc(N)c3)cc21 | > 256 | > 256 | 63000 | – | – | – | –
51 | Cn1c(=O)[nH]c2ncc(-c3cccc(C(=O)NCC#N)c3)cc21 | > 256 | > 256 | 2100 | – | – | – | –
